Reference: ChEMBL document CHEMBL1137134, “Novel thiophenes and analogues with anthelmintic activity against Haemonchus contortus” (Bioorg Med Chem Lett, 2004)

Columns and labels:
Format in all cases: functional, organism-based
Haemonchus contortus [1] = assay: In vitro anthelmintic activity against Haemonchus contortus after 2 hr of incubation using larval mobility assay
Method in brief: (§1)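 L3 larvae (30–40/well) incubated with compound at 27 °C for 2 or 24 h, then moved to an insert whose wells have a nylon mesh (40 µm pores) under 2% low-melt agar. After 4 h more, larvae that migrated through the barrier were counted. Primary screen at 100 ppm, with >50% motility inhibition counted as active. EC50 from 2-fold serial dilutions, 200 to 0.2 µM.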

Haemonchus contortus [2] = assay: In vitro anthelmintic activity against Haemonchus contortus after 24 hr of incubation using larval mobility assay; method in brief: as §1
Haemonchus contortus [3] = assay: In vitro anthelmintic activity against Haemonchus contortus after 24 hr of incubation using larval mobility assay; NA denotes <50% inhibition of […] at 100 ppm
Method in brief: (§2)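 H. contortus L3 larvae (30–40/well) exposed to compound at 27 °C for 2 or 24 h, then moved to an insert with a 40 µm nylon mesh under 2% low melt agar. After a further 4 h, larvae that migrated through the barrier were counted. EC50 from 2-fold serial dilutions, 200 to 0.2 µM. Primary screen at 100 ppm, 24 h; >50% motility inhibition counted as active.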

Haemonchus contortus [4] = assay: In vitro anthelmintic activity against Haemonchus contortus after 2 hr of incubation using larval mobility assay; NA denotes <50% inhibition of mortality at 100 ppm; method in brief: as §2

CNc1nc(-c2ccccc2)cs1
EC50 (Haemonchus contortus [1]): 46 µM
EC50 (Haemonchus contortus [2]): 65 µM

CCSc1cc(-c2ccc([N+](=O)[O-])cc2)cs1
EC50 (Haemonchus contortus [1]): 193 µM
EC50 (Haemonchus contortus [2]): 15 µM

CCSc1cc(-c2cccnc2)cs1
EC50 (Haemonchus contortus [1]): 46 µM
EC50 (Haemonchus contortus [2]): 33 µM

CCSc1cc(-c2ccccc2)cs1
EC50 (Haemonchus contortus [3]): Not Active

CSc1nc(-c2ccc(F)cc2)cn1C
EC50 (Haemonchus contortus [3]): Not Active

CSc1scc(-c2ccc(F)cc2)c1Br
EC50 (Haemonchus contortus [1]): > 200 µM
EC50 (Haemonchus contortus [2]): 17 µM

CNc1nc(-c2ccc(F)cc2)cs1
EC50 (Haemonchus contortus [1]): 98 µM
EC50 (Haemonchus contortus [2]): 64 µM

CSc1cc(-c2ccc(F)cc2)cs1
EC50 (Haemonchus contortus [1]): > 200 µM
EC50 (Haemonchus contortus [2]): 68 µM

CSc1scc(-c2ccc(F)cc2)c1C#N
EC50 (Haemonchus contortus [1]): > 200 µM
EC50 (Haemonchus contortus [2]): 28 µM

CSc1ccc(-c2ccc(F)cc2)cc1C#N
EC50 (Haemonchus contortus [3]): Not Active

CSc1ccc(-c2ccc(F)cc2)cc1
EC50 (Haemonchus contortus [3]): Not Active

CCSc1cc(-c2cccc(C#N)c2)cs1
EC50 (Haemonchus contortus [1]): > 200 µM
EC50 (Haemonchus contortus [2]): 189 µM

CCOc1scc(-c2ccc(F)cc2)c1C#N
EC50 (Haemonchus contortus [3]): Not Active

CSc1nc(-c2ccc(F)cc2)c[nH]1
EC50 (Haemonchus contortus [3]): Not Active

CS(=O)(=O)c1scc(-c2ccc(F)cc2)c1C#N
EC50 (Haemonchus contortus [3]): Not Active

CCSc1cc(-c2cccs2)cs1
EC50 (Haemonchus contortus [1]): > 200 µM
EC50 (Haemonchus contortus [2]): 161 µM

N#Cc1cscc1-c1ccc(F)cc1
EC50 (Haemonchus contortus [3]): Not Active

CSc1cccc(-c2ccc(F)cc2)c1
EC50 (Haemonchus contortus [3]): Not Active

CSc1cc(-c2ccc(F)cc2)co1
EC50 (Haemonchus contortus [3]): Not Active

CC(=O)c1cc(-c2ccc(F)cc2)cs1
EC50 (Haemonchus contortus [3]): Not Active

CCSc1c(C#N)c(-c2ccc(F)cc2)cn1C
EC50 (Haemonchus contortus [4]): Not Active
EC50 (Haemonchus contortus [3]): Not Active

CCc1cc(-c2ccc(F)cc2)cs1
EC50 (Haemonchus contortus [3]): Not Active

CNc1scc(-c2ccc(F)cc2)c1C#N
EC50 (Haemonchus contortus [3]): Not Active

CCSc1nc(-c2ccccc2)cs1
EC50 (Haemonchus contortus [1]): > 200 µM
EC50 (Haemonchus contortus [2]): 32 µM

CSc1nc(-c2ccccc2)cs1
EC50 (Haemonchus contortus [1]): 82 µM
EC50 (Haemonchus contortus [2]): 190 µM

CCSc1scc(-c2ccc(F)cc2)c1C#N
EC50 (Haemonchus contortus [1]): > 200 µM
EC50 (Haemonchus contortus [2]): 6 µM

CSc1c(C#N)c(-c2ccc(F)cc2)cn1C
EC50 (Haemonchus contortus [1]): > 200 µM
EC50 (Haemonchus contortus [2]): 175 µM

CCSc1cc(-c2ccc(F)cc2)cs1
EC50 (Haemonchus contortus [1]): > 200 µM
EC50 (Haemonchus contortus [2]): 12 µM

CCNc1nc(-c2ccccc2)cs1
EC50 (Haemonchus contortus [1]): 162 µM
EC50 (Haemonchus contortus [2]): 102 µM

N#Cc1c(-c2ccc(F)cc2)csc1N
EC50 (Haemonchus contortus [3]): Not Active

CSc1scc(-c2ccc(F)cc2)c1[N+](=O)[O-]
EC50 (Haemonchus contortus [3]): Not Active

CCSc1cc(-c2ccc(F)c(F)c2)cs1
EC50 (Haemonchus contortus [1]): > 200 µM
EC50 (Haemonchus contortus [2]): 80 µM

c1ccc([C@H]2CN3CCSC3=N2)cc1 [LEVAMISOLE]
EC50 (Haemonchus contortus [1]): 18 µM
EC50 (Haemonchus contortus [2]): 15 µM
